PMC3114295 (Pain, 2011)

How the values were obtained:
EP24.16 = conditions: EP24.15 preferentially over EP24.16; cited from earlier work
EP24.15 = conditions: read-out: Ki for inhibiting EP24.15; cited from earlier work
male Sprague Dawley rats = assay: Bradykinin-induced thermal hyperalgesia, paw withdrawal latency; type: in vivo; conditions: rat hindpaw i.pl., JA-2 5 μM 25 μl 30 min before BK 0.1 μM 25 μl; n=6-10
Outline: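 Male Sprague-Dawley rats (200-250 g), tested in the light phase after 30 min acclimation. Blinded Hargreaves thermal latency, with baseline set near 10 s and a 20 s cutoff, taken as the mean of triplicate readings at least 30 s apart. Intraplantar s.c. vehicle (50% DMSO/0.9% saline) or test compound (5 μM), 25 μl; latency read 30 min later. BK (0.1 or 1 μM, 25 μl) then injected into the same paw; latency read at 5 min.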

[1] = prolonged incubation in various tissues; cited from earlier work
[2] = cited from earlier work

In the case of C[C@H](NC(CCc1ccccc1)C(=O)O)C(=O)NC(C)(C)C(=O)N[C@@H](Cc1ccc(O)cc1)C(=O)Nc1ccc(C(=O)O)cc1 (stereo partly drawn) [JA-2], the “times more potent at inhibiting EP24.15 than EP24.16 (selectivity)” value (EP24.16) is listed as 20-30 fold, the Ki (EP24.15) is listed as 23 nM and the “effect on response to sub-threshold BK (0.1 μM), thermal hyperalgesia” value (male Sprague Dawley rats) is listed as “resulted in a nociceptive response”. For the same compound, the “retention of activity after incubation in tissues (stability)” value [1] was “retains its activity after prolonged incubation in various tissues”.

For “N-[1-(R,S)-carboxy-3-phenylpropyl]-Ala-Ala-Tyr-p-aminobenzoate [cFP]”, the “potentiation of antinociceptive effects of co-administered opioid peptides” value ([2]; co-administered with Met-enkephalin-Arg-Gly-Leu and dynorphin A1-8) is listed as “potentiate the antinociceptive effects” and the antinociception ([2]; intracerebroventricular administration, time and dose-dependent) is listed as “significant antinociception”.
